Reference: ChEMBL document CHEMBL3997808 (J Med Chem, 2017)
≈ marks a conversion by molar mass, not a printed value.

Key:
Kidney = experiment: Drug uptake in Han Wistar rat kidney at 2 mg/kg, iv administered as 4 hrs infusion; assay type: ADME, organism-based; conditions: in vivo
In short: (§1)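 Rats received a 4 h iv infusion, after which terminal tissue samples were collected. Parent drug concentrations were measured in each tissue and compared with blood levels.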

[1] = AUC (0 to infinity) in rat at 2 mg/kg, po; assay type: ADME, organism-based; design: dose 2 mg/kg, route oral, time infinity; conditions: in vivo
[2] = Tmax in cynomolgus monkey at 1.9 mg/kg, po; assay type: ADME, organism-based, Macaca fascicularis; conditions: in vivo
[3] = AUC in cynomolgus monkey at 1.9 mg/kg, po; assay type: ADME, organism-based, Macaca fascicularis; conditions: in vivo
[4] = Kinetic solubility in phosphate buffer saline at pH 7.4 by chemiluminescence nitrogen detection method; assay type: physicochemical; conditions: phosphate buffered saline, read-out: Kinetic_solubility
In short: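 Kinetic aqueous solubility measured by chemiluminescent nitrogen detection (CLND) in phosphate-buffered saline pH 7.4. The solution was prepared from a DMSO stock of the inhibitor.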

[5] = Drug metabolism in human hepatocytes assessed as (S)-5-benzyl-N-(4-oxo-2,3,4,5-tetrahydrobenzo[b][1,4]oxazepin-3-yl)-1H-1,2,4-triazole-3-carboxamide formation at 10 uM measured up to 4 hrs; assay type: ADME, cell-based, Hepatocyte
In short: (§2)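 Compound at 10 μM was incubated with hepatocyte suspensions at 1 million cells/mL. Incubation ran at 37°C under 5% CO2:95% O2 for up to 4 h.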

[6] = AUC in rat at 2.1 mg/kg, po; assay type: ADME, organism-based; conditions: in vivo
[7] = Solubility of the compound in FaSSIF; assay type: physicochemical
[8] = Half-life in cynomolgus monkey at 1.2 mg/kg, iv; assay type: ADME, organism-based, Macaca fascicularis; conditions: in vivo
[9] = Clearance in cynomolgus monkey at 1.2 mg/kg, iv; assay type: ADME, organism-based, Macaca fascicularis; conditions: in vivo
[10] = biological target: T1, Receptor-interacting serine/threonine-protein kinase 1 (Mus musculus, UniProt Q60855); experiment: Displacement of (14-(2-{[3-({2-{[4-(cyanomethyl)phenyl]amino}-6-[(5-cyclopropyl-1H-pyrazol-3-yl)-amino]-4-pyrimidinyl}amino)propyl]amino}-2-oxoethyl)-16,16,18,18-tetramethyl-6,7,7a,8a,9,10,16,18-octahydrobenzo[2'',3'']indolizino-[8'',7'':5',6']pyrano[3',2':3,4]pyrido[1,2-a]indol-5-ium-2-sulfonate from mouse RIP1 (1 to 378 residues) expressed in baculovirus infected insect cells measured for 50 mins by fluorescence polarization assay
T1 sequence (Q60855 whole entry): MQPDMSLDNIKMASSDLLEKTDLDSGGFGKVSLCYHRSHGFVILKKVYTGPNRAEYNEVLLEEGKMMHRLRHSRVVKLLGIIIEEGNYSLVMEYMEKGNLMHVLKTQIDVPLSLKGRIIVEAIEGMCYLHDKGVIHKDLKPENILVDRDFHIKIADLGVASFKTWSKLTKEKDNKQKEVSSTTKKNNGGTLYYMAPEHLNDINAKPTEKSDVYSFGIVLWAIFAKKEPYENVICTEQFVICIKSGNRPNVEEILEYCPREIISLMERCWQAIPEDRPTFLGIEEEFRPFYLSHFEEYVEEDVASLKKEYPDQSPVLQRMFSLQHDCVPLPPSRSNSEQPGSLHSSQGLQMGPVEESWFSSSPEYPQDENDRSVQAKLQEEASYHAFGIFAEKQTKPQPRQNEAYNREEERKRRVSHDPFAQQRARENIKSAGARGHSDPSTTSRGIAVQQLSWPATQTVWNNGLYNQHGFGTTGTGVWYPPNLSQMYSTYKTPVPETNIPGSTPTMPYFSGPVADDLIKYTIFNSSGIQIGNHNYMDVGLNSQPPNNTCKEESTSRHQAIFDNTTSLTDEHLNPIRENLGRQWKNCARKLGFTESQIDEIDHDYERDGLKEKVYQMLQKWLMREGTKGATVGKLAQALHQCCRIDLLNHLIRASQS
In short: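 Competitive FP binding assay in which test compounds displace a fluorescently labeled ATP-competitive ligand from RIP1.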

Brain = experiment: Drug uptake in Han Wistar rat brain at 2 mg/kg, iv administered as 4 hrs infusion; assay type: ADME, organism-based; conditions: in vivo; in short: as §1
[11] = Fraction unbound in rat blood; assay type: ADME, tissue-based
Cynomolgus monkey = experiment: Toxicity in cynomolgus monkey at 2 to 1000 mg/kg, po after 1 month; assay type: organism-based, Macaca fascicularis; conditions: in vivo, 730.5 h
[12] = Fraction unbound in cynomolgus monkey blood; assay type: ADME, tissue-based, Macaca fascicularis
[13] = Drug metabolism in human hepatocytes assessed as 5-(hydroxy(phenyl)methyl)-N-((S)-5-methyl-4-oxo-2,3,4,5-tetrahydrobenzo[b][1,4]oxazepin-3-yl)-1H-1,2,4-triazole-3-carboxamide formation at 10 uM measured up to 4 hrs; assay type: ADME, cell-based, Hepatocyte; in short: as §2
[14] = Volume of distribution at steady state in cynomolgus monkey at 1.2 mg/kg, iv; assay type: ADME, organism-based, Macaca fascicularis; conditions: in vivo, read-out: Vdss
[15] = Drug metabolism in cynomolgus monkey hepatocytes assessed as glucuronide metabolite M553 formation at 10 uM measured up to 4 hrs; assay type: ADME, cell-based, Macaca fascicularis, Hepatocyte; in short: as §2
[16] = Drug metabolism in rat hepatocytes assessed as 5-benzyl-1H-1,2,4-triazole-3-carboxylic acid formation at 10 uM measured up to 4 hrs; assay type: ADME, cell-based, Hepatocyte; in short: as §2
[17] = biological target: Voltage-gated inwardly rectifying potassium channel KCNH2 (Homo sapiens, UniProt Q12809); experiment: Inhibition of human ERG expressed in HEK293 cells; assay type: cell-based
Voltage-gated inwardly rectifying potassium channel KCNH2, sequence (Q12809 whole entry, the tested form may be a part): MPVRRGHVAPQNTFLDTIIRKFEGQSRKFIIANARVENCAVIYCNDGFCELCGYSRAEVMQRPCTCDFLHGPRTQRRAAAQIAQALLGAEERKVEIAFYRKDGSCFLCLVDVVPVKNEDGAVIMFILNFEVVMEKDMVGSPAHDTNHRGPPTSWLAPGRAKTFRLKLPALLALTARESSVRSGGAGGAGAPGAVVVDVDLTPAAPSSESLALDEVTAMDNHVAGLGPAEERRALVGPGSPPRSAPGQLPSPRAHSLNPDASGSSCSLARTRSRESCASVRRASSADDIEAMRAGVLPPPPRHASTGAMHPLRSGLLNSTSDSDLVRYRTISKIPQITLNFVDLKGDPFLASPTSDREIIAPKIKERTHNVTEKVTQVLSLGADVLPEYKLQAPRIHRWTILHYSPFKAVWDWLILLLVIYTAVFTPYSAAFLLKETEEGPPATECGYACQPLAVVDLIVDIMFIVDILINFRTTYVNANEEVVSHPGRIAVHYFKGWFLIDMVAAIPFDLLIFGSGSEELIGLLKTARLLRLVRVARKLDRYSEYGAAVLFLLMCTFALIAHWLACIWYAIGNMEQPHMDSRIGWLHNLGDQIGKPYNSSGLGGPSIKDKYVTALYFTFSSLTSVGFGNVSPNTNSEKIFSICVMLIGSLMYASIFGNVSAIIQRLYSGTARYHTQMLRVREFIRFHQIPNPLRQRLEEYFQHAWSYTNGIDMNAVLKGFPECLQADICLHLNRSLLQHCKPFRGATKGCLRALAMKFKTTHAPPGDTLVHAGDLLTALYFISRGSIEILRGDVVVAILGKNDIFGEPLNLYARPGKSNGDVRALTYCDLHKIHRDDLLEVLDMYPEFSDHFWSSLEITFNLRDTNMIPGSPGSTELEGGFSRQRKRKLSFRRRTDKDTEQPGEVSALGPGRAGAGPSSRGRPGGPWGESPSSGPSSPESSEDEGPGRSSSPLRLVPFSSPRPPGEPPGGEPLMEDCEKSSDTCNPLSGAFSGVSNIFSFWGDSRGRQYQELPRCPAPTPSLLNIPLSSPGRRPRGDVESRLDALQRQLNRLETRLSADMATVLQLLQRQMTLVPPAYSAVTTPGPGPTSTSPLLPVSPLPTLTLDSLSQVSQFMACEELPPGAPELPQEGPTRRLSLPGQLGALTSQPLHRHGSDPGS

Heart = experiment: Drug uptake in Han Wistar rat heart at 2 mg/kg, iv administered as 4 hrs infusion; assay type: ADME, organism-based; conditions: in vivo; in short: as §1
[18] = Fraction unbound in dog blood; assay type: ADME, tissue-based, Canis lupus familiaris
[19] = Clearance in rat at 1.1 mg/kg, iv; assay type: ADME, organism-based; conditions: in vivo
[20] = biological target: T2, Nuclear receptor subfamily 1 group I member 2 (Homo sapiens, UniProt O75469); experiment: Activation of human PXR; assay type: ADME
T2 sequence (O75469 whole entry): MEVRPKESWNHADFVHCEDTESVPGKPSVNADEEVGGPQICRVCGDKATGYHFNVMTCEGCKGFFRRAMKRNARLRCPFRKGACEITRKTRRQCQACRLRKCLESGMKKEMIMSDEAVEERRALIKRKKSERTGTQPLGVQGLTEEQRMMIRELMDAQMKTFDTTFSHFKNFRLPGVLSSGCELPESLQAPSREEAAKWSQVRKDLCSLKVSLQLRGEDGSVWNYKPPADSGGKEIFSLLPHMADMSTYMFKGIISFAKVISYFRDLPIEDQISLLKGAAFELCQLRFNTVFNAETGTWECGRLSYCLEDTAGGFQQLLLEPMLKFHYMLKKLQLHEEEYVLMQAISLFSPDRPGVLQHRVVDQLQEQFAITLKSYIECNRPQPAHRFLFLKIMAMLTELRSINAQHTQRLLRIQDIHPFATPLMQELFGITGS

[21] = Drug metabolism in cynomolgus monkey hepatocytes assessed as (S)-3-amino-5-methyl-2,3-dihydrobenzo[b][1,4]oxazepin-4(5H)-one formation at 10 uM measured up to 4 hrs; assay type: ADME, cell-based, Macaca fascicularis, Hepatocyte; in short: as §2
[22] = Tmax in rat at 2.1 mg/kg, po; assay type: ADME, organism-based; conditions: in vivo
Cytochrome P450 2C9 = Cytochrome P450 2C9 (Homo sapiens, UniProt P11712); experiment: Inhibition of recombinant human CYP2C9; assay type: ADME
Cytochrome P450 2C9, sequence (P11712 whole entry, the tested form may be a part): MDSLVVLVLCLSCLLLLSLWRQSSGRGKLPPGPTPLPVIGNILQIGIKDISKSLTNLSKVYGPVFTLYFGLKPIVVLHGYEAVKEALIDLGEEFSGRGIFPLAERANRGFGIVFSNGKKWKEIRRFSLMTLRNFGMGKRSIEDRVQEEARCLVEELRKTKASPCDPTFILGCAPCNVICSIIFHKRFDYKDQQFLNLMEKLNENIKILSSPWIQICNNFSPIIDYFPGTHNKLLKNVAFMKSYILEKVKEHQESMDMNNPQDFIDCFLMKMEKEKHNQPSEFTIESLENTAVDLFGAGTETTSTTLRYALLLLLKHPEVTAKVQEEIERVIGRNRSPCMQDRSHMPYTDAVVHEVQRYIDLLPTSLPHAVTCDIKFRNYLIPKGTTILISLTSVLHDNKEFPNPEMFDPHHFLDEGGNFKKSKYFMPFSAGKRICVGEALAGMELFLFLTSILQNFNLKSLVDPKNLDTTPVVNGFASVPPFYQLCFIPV

Liver = experiment: Drug uptake in Han Wistar rat liver at 2 mg/kg, iv administered as 4 hrs infusion; assay type: ADME, organism-based; conditions: in vivo; in short: as §1
[23] = Drug metabolism in rat hepatocytes assessed as glucuronide metabolite M569 formation at 10 uM measured up to 4 hrs; assay type: ADME, cell-based, Hepatocyte; in short: as §2
[24] = Drug metabolism in human hepatocytes assessed as 5-benzyl-1H-1,2,4-triazole-3-carboxylic acid formation at 10 uM measured up to 4 hrs; assay type: ADME, cell-based, Hepatocyte; in short: as §2

CN1C(=O)[C@@H](NC(=O)c2nnc(Cc3ccccc3)[nH]2)COc2ccccc21 [GSK2982772]
Drug uptake (Kidney): Active | AUC(0-inf) [1]: 2300 ng·h/mL | Tmax [2]: 1.8 h | AUC [3]: 2900 ng·h/mL | solubility kinetic [4]: 100 µg/mL (≈ 265 µM) | Drug metabolism [5]: Metabolite_Detected | AUC [6]: 2300 ng·h/mL | solubility [7]: 230 µg/mL (≈ 609 µM) | half-life [8]: 390 min | clearance [9]: 10 mL/min/kg | IC50 [10]: 2500 nM | Drug uptake (Brain): 4% | fraction unbound [11]: 0.042 | Activity (Cynomolgus monkey): Non-Toxic | fraction unbound [12]: 0.11 | Drug metabolism [13]: Metabolite_Detected | Vd [14]: 2.2 L/kg | Drug metabolism [15]: Metabolite_Detected | Drug metabolism [16]: Metabolite_Detected | IC50 [17]: 195 µM | Drug uptake (Heart): Active | fraction unbound [18]: 0.11 | clearance [19]: 17 mL/min/kg | EC50 [20]: 13 µM | Drug metabolism [21]: Metabolite_Detected | Tmax [22]: 15 min | IC50 (Cytochrome P450 2C9): 25 µM | Drug uptake (Liver): Active | Drug metabolism [23]: Metabolite_Detected | Drug metabolism [24]: Metabolite_Detected
